Assay type in all cases: functional
Experiment [1] is filed under the species Mus musculus. As to the kind of experiment: In vitro activity for the ability to inhibit the uptake of Serotonin into mouse cortical slices; value ranges from 2.6-6.7. In short, it runs like this: (§1)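 Slices (60 mg cortical, 20 mg striatal) from untreated white mice (18–22 g) incubated with test compound, 0.2 nmol [3H]NE and 0.2 nmol [14C]-5-HT simultaneously, 0.48 μmol pargyline, 11 μmol glucose in 2.0 mL Krebs-Henseleit pH 7.4, 5 min under O2 with 6.5% CO2. 3H and 14C counted separately by liquid scintillation; active uptake = portion blocked by 3 × 10^-4 M cocaine.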

For experiment [2], the species on record is Mus musculus. Briefly: In vitro activity for the ability to inhibit the uptake of Norepinephrine into mouse cortical slices; value ranges from 2.2-5.5. In short, it runs like this: as §1
Experiment [3] concerns Mus musculus. As to the kind of experiment: Ability to inhibit the uptake of Norepinephrine into mouse cortical slices 1 hour after intraperitoneal injection ex vivo at a dose of >128. A digest of the protocol: (§2)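 Ex vivo: white mice (18–22 g), four per dose, given test drug intraperitoneally; 1 h later cerebral cortical plus striatal slices incubated 5 min with 0.2 nmol [3H]NE and 0.2 nmol [14C]-5-HT, pargyline, glucose in Krebs-Henseleit buffer pH 7.4 under O2/6.5% CO2. Dual-channel scintillation counting of dissolved slices; active uptake defined as cocaine (3 × 10^-4 M)-inhibitable.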

In experiment [4] the test system is Mus musculus. Briefly: Ability to inhibit the uptake of Serotonin into mouse cortical slices 1 hour after intraperitoneal injection ex vivo at a dose of >128. In short, it runs like this: as §2
In experiment [5] the test system is Mus musculus. As to the kind of experiment: Ability to inhibit the uptake of Norepinephrine into mouse cortical slices 1 hour after intraperitoneal injection ex vivo; value ranges from […]. Particulars: ip. In short, it runs like this: as §2
In experiment [6] the test system is Mus musculus. Briefly: Ability to inhibit the uptake of Serotonin into mouse cortical slices 1 hour after intraperitoneal injection ex vivo value ranges from 27-224. Particulars: ip. A digest of the protocol: as §2
Experiment [7] is filed under the species Mus musculus. Briefly: In vitro activity for the ability to inhibit the uptake of Norepinephrine into mouse cortical slices; value ranges from 1.1-4.4. A digest of the protocol:
as §1

The species entered for experiment [8] is Mus musculus. Briefly: In vitro activity for the ability to inhibit the uptake of Serotonin into mouse cortical slices; value ranges from 0.8-3.0. In short, it runs like this: as §1
The species named for experiment [9] is Mus musculus. As to the kind of experiment: In vitro activity for the ability to inhibit the uptake of Norepinephrine into mouse cortical slices at a dose of >25. A digest of the protocol:
as §1

The species entered for experiment [10] is Mus musculus. Briefly: In vitro activity for the ability to inhibit the uptake of Serotonin into mouse cortical slices; value ranges from 0.3-1.0. A digest of the protocol: as §1
The subject of experiment [11] is Mus musculus. As to the kind of experiment: Ability to inhibit the uptake of Serotonin into mouse cortical slices 1 hour after intraperitoneal injection ex vivo at concentration of 102 uM/Kg. In short, it runs like this: as §2
Experiment [12] has as its system Mus musculus. Briefly: Ability to inhibit the uptake of Norepinephrine into mouse cortical slices 1 hour after intraperitoneal injection ex vivo at a dose of 102. In short, it runs like this: as §2
For experiment [13], the species on record is Mus musculus. As to the kind of experiment: In vitro activity for the ability to inhibit the uptake of Norepinephrine into mouse cortical slices Value ranges from […]. A digest of the protocol: as §1
The species entered for experiment [14] is Mus musculus. As to the kind of experiment: In vitro activity for the ability to inhibit the uptake of Serotonin into mouse cortical slices at a dose of 27. In short, it runs like this: as §1
In experiment [15] the test system is Mus musculus. Briefly: Ability to inhibit the uptake of Norepinephrine into mouse cortical slices 1 hour after intraperitoneal injection ex vivo at a dose of >106. A digest of the protocol:
as §2

Experiment [16] has as its system Mus musculus. As to the kind of experiment: Ability to inhibit the uptake of Serotonin into mouse cortical slices 1 hour after intraperitoneal injection ex vivo at a dose > 106. A digest of the protocol: as §2
Experiment [17] is filed under the species Mus musculus. As to the kind of experiment: In vitro activity for the ability to inhibit the uptake of Serotonin into mouse cortical slices; value ranges from […]. A digest of the protocol: as §1
The species named for experiment [18] is Mus musculus. As to the kind of experiment: In vitro activity for the ability to inhibit the uptake of Norepinephrine into mouse cortical slices; value ranges from 2.3-7.0. A digest of the protocol:
as §1

In experiment [19] the test system is Mus musculus. As to the kind of experiment: Ability to inhibit the uptake of Norepinephrine into mouse cortical slices 1 hour after intraperitoneal injection ex vivo at a dose of >117. In short, it runs like this: as §2
The test system of experiment [20] is Mus musculus. As to the kind of experiment: Ability to inhibit the uptake of Serotonin into mouse cortical slices 1 hour after intraperitoneal injection ex vivo at a dose of >117. In short, it runs like this: as §2
In experiment [21] the test system is Mus musculus. Briefly: Ability to inhibit the uptake of Norepinephrine into mouse cortical slices 1 hour after intraperitoneal injection ex vivo; value ranges from 11-23. Conditions: ip. A digest of the protocol: as §2
Experiment [22] relates to Mus musculus. Briefly: Ability to inhibit the uptake of Serotonin into mouse cortical slices 1 hour after intraperitoneal injection ex vivo. Conditions: ip. A digest of the protocol:
as §2

The species named for experiment [23] is Mus musculus. As to the kind of experiment: In vitro activity for the ability to inhibit the uptake of Serotonin into mouse cortical slices; value ranges from 2.0-6.4. A digest of the protocol: as §1
The species named for experiment [24] is Mus musculus. Briefly: In vitro activity for the ability to inhibit the uptake of Norepinephrine into mouse cortical slices; value ranges from 0.2-1.0. A digest of the protocol:
as §1

Experiment [25] has as its system Mus musculus. As to the kind of experiment: Ability to inhibit the uptake of Norepinephrine into mouse cortical slices 1 hour after intraperitoneal injection ex vivo. Conditions: ip.
For experiment [26], the species on record is Mus musculus. As to the kind of experiment: (§3) In vitro activity for the ability to inhibit the uptake of Norepinephrine into mouse cortical slices. Particulars: read-out: ED50 (the source's name). In short, it runs like this: (§4)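 Slices from untreated white mice (18–22 g), four animals per dose: 60 mg cortical plus 20 mg striatal, with test compound in the bath. Simultaneous uptake of [3H]NE and [14C]-5-HT (0.2 nmol each), with 0.48 μmol pargyline and 11 μmol glucose in 2.0 mL Krebs-Henseleit buffer, pH 7.4. Incubation 5 min under O2/6.5% CO2. Separate 3H and 14C channels; active uptake is the portion inhibited by 3 × 10^-4 M cocaine.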

The species entered for experiment [27] is Mus musculus. Briefly: (§5) In vitro activity for the ability to inhibit the uptake of Serotonin into mouse cortical slices. Particulars: read-out: ED50 (the source's name). In short, it runs like this: as §4
For experiment [28], the species on record is Mus musculus. The description is as §3. In short, it runs like this:
as §1

For experiment [29], the species on record is Mus musculus. The experiment is described as §5. In short, it runs like this: as §1

Data on nine compounds can be found in ChEMBL document CHEMBL1122897, “Tetracyclic pyridazines as potential psychopharmacological agents” (J Med Chem, 1985).

As usually defined, the Inhibition is the change of the read-out against control, counted positive when it falls. Turning to `CN(C)CCc1nnc2ccccc2c1-c1cccc(Cl)c1`, the results for the EC50 in experiment [1] and in [2] were 4.2 µM and 3.5 µM, respectively. In addition, the Inhibition in experiment [3] turned out to be 49%; in [4], 42%.

Broadly, the ED50 is the dose at which the effect has come halfway, by size or by number of responders. Take `CN(C)CC/C=C1\c2ccccc2CCc2cccc(N)c21`: the values for the ED50 in [5] and in experiment [6] were 15 µmol/kg and 55 µmol/kg, respectively. The EC50 in [7] came to 2.2 µM; in experiment [8] it was 1.6 µM.

In the case of `CN(C)CC/C=C(\c1cccc(Cl)c1)c1ccccc1N`, the Inhibition in experiment [9] is 37%; in experiment [11], 55%; in experiment [12], 33%. This compound yielded an EC50 in experiment [10] of 0.5 µM.

Take `CN(C)CCc1nnc2cccc3c2c1-c1ccccc1CC3`: in [13], the EC50 was 6.6 µM. Moreover, the Inhibition in experiment [14] worked out at 46%; in [15] it was 13%; in experiment [16] it was 11%.

Consider `CN(C)CCc1nnc2cccc3c2c1-c1cc(Cl)ccc1S3`, for which the EC50 in experiment [17] was found to be 7.3 µM; in [18], 3.8 µM. The Inhibition turned out to be 27% in experiment [19] and 16% in experiment [20].

Take `CN(C)CC/C=C1\c2cc(Cl)ccc2Sc2cccc(N)c21`: the figures for the ED50 in [21] and in experiment [22] were 16 µmol/kg and above 99 µmol/kg, respectively. Besides, the EC50 in experiment [23] is 3.5 µM; in experiment [24], 0.7 µM.

Consider `CN(C)CCC=C1c2ccccc2CCc2ccccc21` [AMITRIPTYLINE], for which the ED50 in experiment [25] is 144 µmol/kg; in experiment [22], above 144 µmol/kg. For the same compound, the EC50 in [26] is 5.4 µM; in [27], 2.9 µM.

For the compound `CNCCCN1c2ccccc2CCc2ccccc21` [DESIPRAMINE], the EC50 was 0.07 µM in experiment [28] and 12 µM in experiment [29]. In experiment [22], the median effective dose (ED50) is above 132 µmol/kg.

Consider `CN(C)CCCN1c2ccccc2CCc2ccccc21` [IMIPRAMINE], for which the results for the EC50 in experiment [28] and in experiment [29] were 1.3 µM and 0.3 µM, respectively. The ED50 in experiment [25] was 63 µmol/kg; in experiment [22] it was 126 µmol/kg.
